Data from ChEMBL document CHEMBL1127327, “Novel series of TSAO-T derivatives. Synthesis and anti-HIV-1 activity of 4-, 5-, and 6-substituted pyrimidine analogues” (J Med Chem, 1994).
pEC50: −log10 of the molar value. Where “and” joins values, the source holds several entries; their conditions need not be identical. Equal entries are not always repeated.

Columns and labels:
MT4 [1] = experiment: Selectivity index (ratio CC50/EC50) in MT-4 cells is measured; type: functional
Summary of the method: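 Ratio of CC50 to EC50, both from MT-4 cultures read after 5 days by trypan blue viable-cell counts. CC50 is the concentration reducing mock-infected MT-4 cell number by 50%. EC50 comes from HIV-infected MT-4 cells (100 CCID50 per mL, 5 × 10^5 cells/mL).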

CCRF-CEM [2] = experiment: Effective concentration against HIV-2 induced cytopathicity in CEM cells; type: functional, cell-based; settings: Homo sapiens
Summary of the method: (§1)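 CEM cells at 5 × 10^5 cells/mL in fresh medium, infected with HIV-1 or HIV-2 at 100 CCID50 per mL of suspension, then mixed 1:1 with serial compound dilutions. Virus-induced syncytia were counted microscopically after 4 days. EC50 is the concentration reducing syncytium number by 50%.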

[3] = system: Human immunodeficiency virus; experiment: Effective concentration against HIV-1 induced cytopathicity in MT-4 cells; type: functional, organism-based, MT4
Summary of the method: (§2)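 MT-4 cells at 5 × 10^5 cells/mL, infected with HIV-1 or HIV-2 at 100 CCID50 per mL, then mixed 1:1 with serial compound dilutions. After 5 days, viable cells in infected and mock-infected cultures were counted by trypan blue exclusion. EC50 is the concentration giving a 50% reduction in virus-induced loss of viable cells.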

MT4 [4] = experiment: Concentration required for 50% of cell death on MT-4 cell lines; type: functional, Homo sapiens
Summary of the method: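 Mock-infected MT-4 cells (5 × 10^5 cells/mL) in fresh culture medium, mixed in microtiter wells with dilutions of test compound. After 5 days, viable cells counted by trypan blue staining. CC50 taken as the compound concentration that reduces the number of mock-infected MT-4 cells by 50%.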

CCRF-CEM [5] = experiment: Effective concentration against HIV-1 induced cytopathicity in CEM cells; type: functional, cell-based; settings: Homo sapiens; summary of the method: as §1
MT4 [6] = experiment: Effective concentration against HIV-2 induced cytopathicity in MT-4 cells; type: functional, cell-based; settings: Homo sapiens; summary of the method: as §2
[7] = Human immunodeficiency virus 1, MT4

Row | Structure (SMILES) | Selectivity index (MT4 [1]) | pEC50 (CCRF-CEM [2]) | pEC50 ([3]; mt4) | CC50 (MT4 [4]) [µM] | pEC50 (CCRF-CEM [5]) | pEC50 [3, 7] | pEC50 (MT4 [6])
1 | CC(C)(C)[Si](C)(C)OC[C@H]1O[C@@H](n2cc(F)c(=O)[nH]c2=O)[C@H](O[Si](C)(C)C(C)(C)C)[C@]12OS(=O)(=O)C=C2N | 10 | < 5.17 | 6.30 and < 5.89 | 5 | 6.47 |  | 
2 | CC(C)(C)[Si](C)(C)OC[C@H]1O[C@@H]2[C@H](O[Si](C)(C)C(C)(C)C)[C@]13OS(=O)(=O)C=C3Nc1cc(=O)[nH]c(=O)n12 | 2.7 |  | 5.23 and < 4.92 | 16 |  |  | 
3 | COC(=N)c1cc(=O)[nH]c(=O)n1[C@@H]1O[C@H](CO[Si](C)(C)C(C)(C)C)[C@@]2(OS(=O)(=O)C=C2N)[C@H]1O[Si](C)(C)C(C)(C)C | 4.1 | < 5.20 | 5.57 and < 5.20 | 11 | 5.96 |  | 
4 | CC(C)(C)[Si](C)(C)OC[C@H]1O[C@@H](n2ccc(N)nc2=O)[C@H](O[Si](C)(C)C(C)(C)C)[C@]12OS(=O)(=O)C=C2N | 460 | < 3.46 |  | > 350 | 5.86 |  | 
5 | Cc1cn([C@@H]2O[C@H](CO[Si](C)(C)C(C)(C)C)[C@@]3(OS(=O)(=O)C=C3N)[C@H]2O[Si](C)(C)C(C)(C)C)c(=O)nc1N | 250 | < 4.87 |  | 30 | 7.30 |  | 
6 | Cc1cn([C@@H]2O[C@H](CO[Si](C)(C)C(C)(C)C)C3(OS(=O)(=O)C=C3N)[C@H]2O[Si](C)(C)C(C)(C)C)c(=O)[nH]c1=O (some centres undefined) | 217 | < 5.15 |  | 13 | 7.36 |  | 
7 | CC(C)(C)[Si](C)(C)OC[C@H]1O[C@@H](n2ccc(=O)[nH]c2=O)[C@H](O[Si](C)(C)C(C)(C)C)C12OS(=O)(=O)C=C2N (some centres undefined) | 74 |  |  | 14 |  |  | 
8 | CC(C)(C)[Si](C)(C)OC[C@H]1O[C@@H](n2cc(C(F)(F)F)c(=O)[nH]c2=O)[C@H](O[Si](C)(C)C(C)(C)C)[C@]12OS(=O)(=O)C=C2N | 17 | < 5.21 | 6.09 and < 5.21 | 14 | 6.11 |  | 
9 | CN(C)c1ccn([C@@H]2O[C@H](CO[Si](C)(C)C(C)(C)C)[C@@]3(OS(=O)(=O)C=C3N)[C@H]2O[Si](C)(C)C(C)(C)C)c(=O)n1 | 252 | < 3.78 |  | > 166 | 6.12 |  | 
10 | CCc1cn([C@@H]2O[C@H](CO[Si](C)(C)C(C)(C)C)[C@@]3(OS(=O)(=O)C=C3N)[C@H]2O[Si](C)(C)C(C)(C)C)c(=O)[nH]c1=O | 88 |  |  | 5.3 |  |  | 
11 | CNc1ccn([C@@H]2O[C@H](CO[Si](C)(C)C(C)(C)C)[C@@]3(OS(=O)(=O)C=C3N)[C@H]2O[Si](C)(C)C(C)(C)C)c(=O)n1 | 18 | < 5.17 | 6.17 and < 5.17 | 12 | 5.47 |  | 
12 | CC(C)(C)[Si](C)(C)OC[C@H]1O[C@@H](n2c(C#N)cc(=O)[nH]c2=O)[C@H](O[Si](C)(C)C(C)(C)C)[C@]12OS(=O)(=O)C=C2N | 3 | < 5.18 | 5.44 | 11 | 5.68 | 5.44 | 
13 | CNc1nc(=O)n([C@@H]2O[C@H](CO[Si](C)(C)C(C)(C)C)[C@@]3(OS(=O)(=O)C=C3N)[C@H]2O[Si](C)(C)C(C)(C)C)cc1C | 217 | < 4.48 |  | 26 | 6.96 |  | 
14 | CC(C)(C)[Si](C)(C)OC[C@H]1O[C@@H](n2cc(I)c(=O)[nH]c2=O)[C@H](O[Si](C)(C)C(C)(C)C)[C@]12OS(=O)(=O)C=C2N | 133 | < 5.24 |  | 12 | 7.52 |  | 
15 | CC(C)(C)[Si](C)(C)OC[C@H]1O[C@@H](n2cc(Br)c(=O)[nH]c2=O)[C@H](O[Si](C)(C)C(C)(C)C)[C@]12OS(=O)(=O)C=C2N | 11 |  | 6.49 and < 5.62 | 3.6 |  |  | 
16 | Cc1cn([C@@H]2O[C@H](CO[Si](C)(C)C(C)(C)C)[C@@]3(OS(=O)(=O)C=C3N)[C@H]2O[Si](C)(C)C(C)(C)C)c(=O)nc1N(C)C | 388 |  |  | 62 |  | 6.80 | < 4.49
